Assay results as given in PubChem BioAssay AID623990 (Broad Institute, 2012).
Active and inactive are the calls of the source.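 The calls were made as follows: active = falling cell signal with fitted IC50 no higher than a set limit, twice the top tested dose; inconclusive = flat fit with toxicity between 30 and 70%, or poor fit; inactive = the rest.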

system: HeLa viability, CellTiter-Glo ATP luminescence; experiment: mammalian cell viability loss in HeLa – CellTiter-Glo luminescence, dry powder, set 2, cytotoxicity control for pyoverdine/PvdQ inhibitor project, dose response (AID 623990); conditions: not given
How it was run: (§1)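 Buffer or medium: phenol red-free DMEM, 10% FBS / System: HeLa cells / Amount: 2,500 cells/well / Doses: 3-fold dose series / Times: cells settled 24 h at 37 °C, then compound exposure 48 h / Measure: cell viability from luminescent signal, signal drop indicating toxicity / Signal: CellTiter-Glo ATP luminescence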

Which IC50 does the source give for `CN(C)CCCC(C#N)c1ccc(F)cc1` (stereo unspecified) here?
The IC50 was > 240 µM (inactive).

For `N#CC(c1ccc(Cl)cc1)c1ncccc1Cl` (stereo unspecified), which IC50 is on record?
Its IC50 is > 240 µM (inactive).

With `CCCCC(c1ccc(Cl)cc1)c1nn[nH]n1` (stereo unspecified) as the molecule, how does the IC50 read?
The IC50 was > 240 µM (inactive).

For `COCCC(C#N)c1ccc(Cl)cc1` (stereo unspecified), which IC50 is on record?
Its IC50 is 62.2 µM.

Which IC50 does the source give for `N#CC(c1cccc(C(F)(F)F)n1)c1ccc(Cl)cc1F` (stereo unspecified) here?
The IC50 was > 240 µM (inactive).

For `N#CC(c1cccc(Cl)n1)c1ccc(Cl)cc1F` (stereo unspecified), which IC50 is on record?
The IC50 was 111 µM.

system: not listed separately; experiment: as above; conditions: HeLa viability, CellTiter-Glo ATP luminescence; at 120 µM (top of the series)
How it was run: as §1

For `N#CC(c1ccc(Cl)cc1)c1cccc(C(F)(F)F)n1` (stereo unspecified), which activity change, negative = toxicity is on record?
Its activity change, negative = toxicity is 10.3% (inactive).

For `CCCCC(C#N)c1ccc(F)cc1` (stereo unspecified), which activity change, negative = toxicity is on record?
Its activity change, negative = toxicity is 5.81% (inactive).

Which activity change, negative = toxicity does the source give for `N#CC(c1ccc(Cl)cc1)c1cccc(Cl)n1` (stereo unspecified) here?
The activity change, negative = toxicity was 12.2% (inactive).

For `N#CC(c1ccc(C(F)(F)F)c(Cl)n1)c1ccccc1OC(F)(F)F` (stereo unspecified), which activity change, negative = toxicity is on record?
The activity change, negative = toxicity was 5.17% (inactive).

With `CCCCC(C#N)c1ccc(Cl)cc1` (stereo unspecified) as the molecule, how does the activity change, negative = toxicity read?
Its activity change, negative = toxicity is 13.5% (inactive).

For `COCCOCCC(C#N)c1ccc(Cl)cc1` (stereo unspecified), which activity change, negative = toxicity is on record?
Its activity change, negative = toxicity is -0.038% (inactive).

With `COCCC(C#N)c1ccc(F)cc1` (stereo unspecified) as the molecule, how does the activity change, negative = toxicity read?
Its activity change, negative = toxicity is 6.44% (inactive).

Which activity change, negative = toxicity does the source give for `CCCCC(C#N)c1ccccn1` (stereo unspecified) here?
Its activity change, negative = toxicity is 2.12% (inactive).

For `N#CC(c1ccc(F)cc1)c1cccc(C(F)(F)F)n1` (stereo unspecified), which activity change, negative = toxicity is on record?
Its activity change, negative = toxicity is 13.5% (inactive).

Which activity change, negative = toxicity does the source give for `COCCOCCC(C#N)c1ccc(F)cc1` (stereo unspecified) here?
Its activity change, negative = toxicity is 3.67% (inactive).

Which activity change, negative = toxicity does the source give for `N#Cc1cccc(C(C#N)c2ccc(F)cc2)n1` (stereo unspecified) here?
The activity change, negative = toxicity was 4.63% (inactive).

With `N#CC(c1ccc(Cl)cc1)c1ccccn1` (stereo unspecified) as the molecule, how does the activity change, negative = toxicity read?
The activity change, negative = toxicity was 5.57% (inactive).

Which activity change, negative = toxicity does the source give for `CN(C)CCCC(C#N)c1ccc(Cl)cc1` (stereo unspecified) here?
The activity change, negative = toxicity was 23.3% (inactive).

Which activity change, negative = toxicity does the source give for `CCCCC(C#N)c1ccc(F)cn1` (stereo unspecified) here?
Its activity change, negative = toxicity is 7.3% (inactive).

With `N#CC1c2ccc(Cl)cc2CCc2cccnc21` (stereo unspecified) as the molecule, how does the activity change, negative = toxicity read?
Its activity change, negative = toxicity is 2.14% (inactive).

Which activity change, negative = toxicity does the source give for `CCCCC(C#N)c1ccc(Cl)cn1` (stereo unspecified) here?
Its activity change, negative = toxicity is 27.3% (inactive).

With `N#CC(c1ccc(Cl)cc1)N1CCCC1` (stereo unspecified) as the molecule, how does the activity change, negative = toxicity read?
The activity change, negative = toxicity was 30.4% (inactive).

With `N#CC(c1ccc(F)cc1)c1cccc(Cl)n1` (stereo unspecified) as the molecule, how does the activity change, negative = toxicity read?
The activity change, negative = toxicity was -3.39% (inactive).

For `COCCNC(C#N)c1ccc(Cl)cc1` (stereo unspecified), which activity change, negative = toxicity is on record?
The activity change, negative = toxicity was 4.87% (inactive).

With `Clc1ccc(C(c2cccc(Cl)n2)c2nn[nH]n2)cc1` (stereo unspecified) as the molecule, how does the activity change, negative = toxicity read?
The activity change, negative = toxicity was 8.71% (inactive).
